Legend:
Format in all cases: functional
[1] = test system: Rattus norvegicus; assay: Percent change in nonimmune L3 inflammatory lesions in rat adjuvant-induced arthritis at 50 mg/kg
Method in brief: (§1)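 Male Wistar rats received 0.75 mg M. butyricum in paraffin oil intradermally into the left hindpaw. Compounds were given daily po in 0.5% tragacanth from the injection day for 17 days, skipping days 4, 5, 11 and 12. Leg volumes were read by mercury displacement: left leg on day 3, both legs on day 16. Eight treated rats vs 16 vehicle controls; Student's t test. ED25 is the dose giving a 25% volume decrease, from at least three doses, with 95% limits by Fieller's theorem.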

[2] = species on record: Mus musculus; assay: Immunoregulatory activity against mouse contact sensitivity was evaluated as percent change
Method in brief: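 Male C57B1/6 mice were sensitized with 0.1 mL of 5% oxazolone in absolute ethanol on the clipped abdomen. At 45 h the left hind leg was challenged with 5% oxazolone. Compound was given po in 0.5% tragacanth. Edema was read plethysmographically 24 h later as left minus right leg volume. Six mice vs eight controls; Student's t test.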

[3] = test system: Rattus norvegicus; assay: Percent change in nonimmune L16 inflammatory lesions in rat adjuvant-induced arthritis at 50 mg/kg; method in brief: as §1
[4] = test system: Rattus norvegicus; assay: Percent change in immune R16 inflammatory lesions in rat adjuvant-induced arthritis at 50 mg/kg; method in brief: as §1

SMILES | Change [1] [%] | Change [2] [%] | Change [3] [%] | Change [4] [%]
COc1cc(-c2nc3n(c2-c2cc(OC)c(OC)c(OC)c2)CCS3)cc(OC)c1OC | -2 | 75 | 0 | -19
c1ccc2c(c1)nc1n2CCS1 | -18 | 51 | -2 | 7
COc1ccc(-c2nc3n(c2-c2ccccc2)CCS3)cc1OC | 8 | 82 | -1 | -6
CSc1ccc(-c2nc3n(c2-c2ccc(F)cc2)CCS3)cc1 | -14 | 44 | 0 | 6
CCSc1nc(-c2ccc(OC)cc2)c(-c2ccc(OC)cc2)[nH]1 | -31 | 119 | -42 | -37
COc1ccc(-c2nc3n(c2-c2ccc(OC)c(C)c2)CCS3)cc1C | -16 | 30 | -20 | -19
COc1ccc(-c2nc3n(c2-c2ccc(OC)c(OC)c2)CCS3)cc1OC | 0 | 48 | -2 | 5
COc1ccccc1-c1nc2n(c1-c1ccccc1OC)CCS2 | 0 | 95 | -5 | -7
COc1ccc(-c2nc3n(c2-c2ccc(OC)cc2)CCCS3)cc1 | -2 | 30 | -4 | -20
CCOc1ccc(-c2nc3n(c2-c2ccc(OCC)cc2)CCS3)cc1 | -22 | 150 | -34 | -32
Clc1ccc(-c2nc3n(c2-c2ccc(Cl)cc2)CCS3)cc1 | -18 | 43 | -35 | -38
FC(F)(F)COc1ccc(-c2nc3n(c2-c2ccc(OCC(F)(F)F)cc2)CCS3)cc1 | -13 | 26 | -20 | -3
C[S+]([O-])c1ccc(-c2nc3n(c2-c2ccc([S+](C)[O-])cc2)CCS3)cc1 (configuration not stated) | -25 | 117 | -27 | -19
Cc1cccc(-c2nc3n(c2-c2cccc(C)c2)CCS3)c1 | -14 | 38 | -13 | -5
COc1ccc(-c2nc3n(c2-c2ccccc2)CCS3)cc1 | -5 | 26 | -10 | 1
Fc1ccc(-c2nc3n(c2-c2ccc(F)cc2)CCS3)cc1 | -39 | 79 | -36 | -49
COc1ccc(-c2cn3c(n2)SCC3)cc1 | -3 | 132 | -10 | -16
C=CCOc1ccc(-c2nc3n(c2-c2ccc(OCC=C)cc2)CCS3)cc1 | -2 | 71 | -2 | -21
Fc1cccc(-c2nc3n(c2-c2cccc(F)c2)CCS3)c1 | -1 | 22 | -1 | 3
COc1ccc(-c2nc(SC)[nH]c2-c2ccc(OC)cc2)cc1 | -29 | 52 | -45 | -38
c1cc2c(cc1-c1nc3n(c1-c1ccc4c(c1)OCO4)CCS3)OCO2 | -18 | 16 | -23 | -27
Nc1ccc(-c2nc3n(c2-c2ccc(N)cc2)CCS3)cc1 | -15 | 36 | -10 | 0
COc1ccc(-c2nc3n(c2-c2ccc(F)cc2)CCS3)cc1 | 11 | 103 | -4 | 6

Source: ChEMBL document CHEMBL1123024, “5,6-Diaryl-2,3-dihydroimidazo[2,1-b]thiazoles: a new class of immunoregulatory antiinflammatory agents” (1985)
